Assays:
Assay type in all cases: ADME, organism-based
Settings in all cases: in vivo
[1] = Oral bioavailability in rat at 2 mg/kg
How it was run: (§1)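 Rat PK: compound formulated at 1 mg/mL in PEG 200:water (70:30). Dosed iv at 1 mg/kg (n = 2) and orally at 2 mg/kg (n = 3). Blood concentrations measured by LC/MS/MS after protein precipitation with acetonitrile.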

Rattus norvegicus = assay: Dose normalized AUC in rat at 1 mg/kg, iv; design: dose 1 mg/kg, route intravenous; how it was run: as §1
[2] = Volume of distribution in rat at 1 mg/kg, iv and 2 mg/kg, po; how it was run: as §1

| bioavailability [1] [%] | AUC/dose (Rattus norvegicus) [µM·kg·h/mg] | Vd [2] [L/kg] | SMILES |
| --- | --- | --- | --- |
| 44 | 3.7 | 1.2 | COc1cc(OC)cc(-c2nnc([C@@]3(Cc4ccccc4)OC(=O)N([C@H](C)c4ccccc4)C3=O)o2)c1 |
| 89 | 4.4 | 1 | C[C@H](c1ccccc1)N1C(=O)O[C@](Cc2ccccc2)(c2nnc(C3(c4ccccc4)CC3)o2)C1=O |

From ChEMBL document CHEMBL3232811, “Mineralocorticoid receptor antagonists: identification of heterocyclic amide replacements in the oxazolidinedione series” (Bioorg Med Chem Lett, 2014)
